Measured values: ChEMBL document CHEMBL4130512, “Design, synthesis and biological evaluation of novel α-hederagenin derivatives with anticancer activity” (Eur J Med Chem, 2017)

Columns and labels:
MKN-45 [1] = assay: Antiproliferative activity against human MKN45 cells assessed as cell viability at 10 uM after 72 hrs by MTT assay relative to control; format: functional; settings: MKN-45, 72 h, read-out: Activity
How it was run: (§1)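 Single-concentration MTT screen. Log-phase cells in DMEM with 10% FCS were treated for 72 h in 96-well plates. After MTT and DMSO, absorbance was read at 570 nm. Viability was calculated relative to control as mean ± SD of three independent experiments.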

KB [2] = assay: Antiproliferative activity against human KB cells assessed as cell viability at 10 uM after 72 hrs by MTT assay relative to control; format: functional; settings: read-out: Activity; how it was run: as §1
KB [3] = assay: Antiproliferative activity against human KB cells after 72 hrs by MTT assay; format: functional, cell-based
How it was run: (§2)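 Cells grown in DMEM with 10% heat-inactivated FCS, penicillin and streptomycin, at 37°C in 5% CO₂, and used in log phase. Cells were seeded in 96-well plates and exposed to compound for 72 h. MTT was added, then DMSO, and OD was read at 570 nm. Survival rate was calculated and IC50 taken as 50% growth inhibition.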

[4] = Antiproliferative activity against human KBV cells after 72 hrs by MTT assay; format: functional, cell-based; how it was run: as §2
HeLa = assay: Antiproliferative activity against human HeLa cells after 72 hrs by MTT assay; format: functional, cell-based; how it was run: as §2
A549 = assay: Antiproliferative activity against human A549 cells after 72 hrs by MTT assay; format: functional, cell-based; settings: A549, 72 h; how it was run: as §2
MKN-45 [5] = assay: Antiproliferative activity against human MKN45 cells after 72 hrs by MTT assay; format: functional, cell-based; settings: MKN-45, 72 h; how it was run: as §2
BGC-823 = assay: Antiproliferative activity against human BGC823 cells after 72 hrs by MTT assay; format: functional, cell-based; settings: BGC-823, 72 h; how it was run: as §2
AGS = assay: Antiproliferative activity against human AGS cells after 72 hrs by MTT assay; format: functional, cell-based; how it was run: as §2
MKN-45 [6] = assay: Cell cycle arrest in human MKN45 cells assessed as apoptotic cell accumulation at 10 uM after 24 hrs by propidium iodide staining based flow cytometry (reference value: 1.51%); format: functional
How it was run: (§3)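 MKN45 cells were plated at 2×10⁵ cells/well in 6-well plates and exposed for 24 and 48 h. Cells were harvested, fixed and stained with propidium iodide (50 µg/mL). DNA content was read by FACScan flow cytometry for phase distribution. The sub-G0/G1 fraction was taken as apoptotic.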

MKN-45 [7] = assay: Cell cycle arrest in human MKN45 cells assessed as accumulation at G1-phase at 10 uM after 24 hrs by propidium iodide staining based flow cytometry (reference value: 67%); format: functional; how it was run: as §3
MKN-45 [8] = assay: Cell cycle arrest in human MKN45 cells assessed as accumulation at S-phase at 10 uM after 24 hrs by propidium iodide staining based flow cytometry (reference value: 15%); format: functional; how it was run: as §3
MKN-45 [9] = assay: Cell cycle arrest in human MKN45 cells assessed as accumulation at G2/M-phase at 10 uM after 24 hrs by propidium iodide staining based flow cytometry (reference value: 19%); format: functional; how it was run: as §3
MKN-45 [10] = assay: Cell cycle arrest in human MKN45 cells assessed as apoptotic cell accumulation at 10 uM after 48 hrs by propidium iodide staining based flow cytometry (reference value: 1.51%); format: functional; how it was run: as §3
MKN-45 [11] = assay: Cell cycle arrest in human MKN45 cells assessed as accumulation at G1-phase at 10 uM after 48 hrs by propidium iodide staining based flow cytometry (reference value: 67%); format: functional; how it was run: as §3
MKN-45 [12] = assay: Cell cycle arrest in human MKN45 cells assessed as accumulation at S-phase at 10 uM after 48 hrs by propidium iodide staining based flow cytometry (reference value: 15%); format: functional; how it was run: as §3
MKN-45 [13] = assay: Cell cycle arrest in human MKN45 cells assessed as accumulation at G2/M-phase at 10 uM after 48 hrs by propidium iodide staining based flow cytometry (reference value: 19%); format: functional; how it was run: as §3

Row | Compound | viability at 10 µM (MKN-45 [1]) [%] | viability at 10 µM (KB [2]) [%] | further results
1 | CC1(C)CC[C@]2(C(=O)OCc3ccccc3)CC[C@]3(C)C(=CC[C@@H]4[C@@]5(C)Cc6nccnc6[C@@](C)(COC(=O)CCC(=O)O)[C@@H]5CC[C@]43C)[C@@H]2C1 | 70 | 98 | 
2 | CC1(C)CC[C@]2(C(=O)OCc3ccccc3)CC[C@]3(C)C(=CC[C@@H]4[C@@]5(C)Cc6nccnc6[C@@](C)(COC(=O)CCCCCO[N+](=O)[O-])[C@@H]5CC[C@]43C)[C@@H]2C1 | 84 | 63 | 
3 | CC1(C)CC[C@]2(C(=O)OCc3ccccc3)CC[C@]3(C)C(=CC[C@@H]4[C@@]5(C)CCC(OC(=O)CCCCCO[N+](=O)[O-])[C@@](C)(COC(=O)CCCCCO[N+](=O)[O-])[C@@H]5CC[C@]43C)[C@@H]2C1 (stereo partly drawn) | 85 | 61 | 
4 | CC1(C)CC[C@]2(C(=O)OCc3ccccc3)CC[C@]3(C)C(=CC[C@@H]4[C@@]5(C)Cc6nccnc6[C@@](C)(COC(=O)CCC(=O)Nc6ccccc6N)[C@@H]5CC[C@]43C)[C@@H]2C1 | 86 | 57 | 
5 | CC1(C)CC[C@]2(C(=O)OCc3ccccc3)CC[C@]3(C)C(=CC[C@@H]4[C@@]5(C)CC/C(=N\O)[C@@](C)(CO)[C@@H]5CC[C@]43C)[C@@H]2C1 | 64 | 76 | 
6 | CC1(C)CC[C@]2(C(=O)OCc3ccccc3)CC[C@]3(C)C(=CC[C@@H]4[C@@]5(C)Cc6nccnc6[C@@](C)(COC(=O)c6ccccc6C(=O)O)[C@@H]5CC[C@]43C)[C@@H]2C1 | 84 | 81 | 
7 | CC1(C)CC[C@]2(C(=O)OCc3ccccc3)CC[C@]3(C)C(=CC[C@@H]4[C@@]5(C)CCC(=O)[C@@](C)(COC(=O)c6ccccc6C(=O)Oc6ccc(CCO[N+](=O)[O-])cc6)[C@@H]5CC[C@]43C)[C@@H]2C1 | 78 | 86 | 
8 | CC1(C)CC[C@]2(C(=O)OCc3ccccc3)CC[C@]3(C)C(=CC[C@@H]4[C@@]5(C)Cc6nccnc6[C@@](C)(COC(=O)CCC(=O)OCCc6ccc(OCCO[N+](=O)[O-])cc6)[C@@H]5CC[C@]43C)[C@@H]2C1 | 93 | 50 | 
9 | CC1(C)CC[C@]2(C(=O)OCc3ccccc3)CC[C@]3(C)C(=CC[C@@H]4[C@@]5(C)CCC(=O)[C@@](C)(COC(=O)CCCCCO[N+](=O)[O-])[C@@H]5CC[C@]43C)[C@@H]2C1 | 75 | 50 | 
10 | CC1(C)CC[C@]2(C(=O)OCc3ccccc3)CC[C@]3(C)C(=CC[C@@H]4[C@@]5(C)CCC(=O)[C@@](C)(COC(=O)c6ccccc6C(=O)OCCc6ccc(OCCO[N+](=O)[O-])cc6)[C@@H]5CC[C@]43C)[C@@H]2C1 | 89 | 67 | 
11 | CC1(C)CC[C@]2(C(=O)OCc3ccccc3)CC[C@]3(C)C(=CC[C@@H]4[C@@]5(C)CCC(=O)[C@@](C)(COC(=O)CCC(=O)Nc6ccccc6N)[C@@H]5CC[C@]43C)[C@@H]2C1 | 99 | 50 | 
12 | CC1(C)CC[C@]2(C(=O)OCc3ccccc3)CC[C@]3(C)C(=CC[C@@H]4[C@@]5(C)Cc6nccnc6[C@@](C)(COC(=O)CCC(=O)Oc6ccc(CCO[N+](=O)[O-])cc6)[C@@H]5CC[C@]43C)[C@@H]2C1 | 100 | 69 | 
13 | CC1(C)CC[C@]2(C(=O)OCc3ccccc3)CC[C@]3(C)C(=CC[C@@H]4[C@@]5(C)CCC(=O)[C@@](C)(COC(=O)CCCCO[N+](=O)[O-])[C@@H]5CC[C@]43C)[C@@H]2C1 | 54 | 60 | 
14 | CC1(C)CC[C@]2(C(=O)OCc3ccccc3)CC[C@]3(C)C(=CC[C@@H]4[C@@]5(C)CCC(OC(=O)CCCCO[N+](=O)[O-])[C@@](C)(COC(=O)CCCCO[N+](=O)[O-])[C@@H]5CC[C@]43C)[C@@H]2C1 (stereo partly drawn) | 97 | 58 | 
15 | CC1(C)CC[C@]2(C(=O)OCc3ccccc3)CC[C@]3(C)C(=CC[C@@H]4[C@@]5(C)Cc6nccnc6[C@@](C)(COC(=O)c6ccccc6C(=O)Oc6ccc(CCO[N+](=O)[O-])cc6)[C@@H]5CC[C@]43C)[C@@H]2C1 | 78 | 49 | 
16 | CC1(C)CC[C@]2(C(=O)OCc3ccccc3)CC[C@]3(C)C(=CC[C@@H]4[C@@]5(C)CCC(=O)[C@@](C)(COC(=O)CCC(=O)Nc6ccc(N)cc6)[C@@H]5CC[C@]43C)[C@@H]2C1 | 92 | 51 | 
17 | CC1(C)CC[C@]2(C(=O)OCc3ccccc3)CC[C@]3(C)C(=CC[C@@H]4[C@@]5(C)CCC(=O)[C@@](C)(COC(=O)CCC(=O)Oc6ccc(CCO[N+](=O)[O-])cc6)[C@@H]5CC[C@]43C)[C@@H]2C1 | 100 | 53 | 
18 | CC1(C)CC[C@]2(C(=O)OCc3ccccc3)CC[C@]3(C)C(=CC[C@@H]4[C@@]5(C)CCC(=O)[C@@](C)(COC(=O)CCC(=O)OCCc6ccc(OCCO[N+](=O)[O-])cc6)[C@@H]5CC[C@]43C)[C@@H]2C1 | 93 | 76 | 
19 | CC1(C)CC[C@]2(C(=O)O)CC[C@]3(C)C(=CC[C@@H]4[C@@]5(C)CC[C@H](O)[C@@](C)(CO)[C@@H]5CC[C@]43C)[C@@H]2C1 [HEDERAGENIN] | 75 | 81 | IC50 (KB [3]): 54.4 µM; IC50 [4]: > 100 µM; IC50 (HeLa): 54 µM; IC50 (A549): > 100 µM; IC50 (MKN-45 [5]): 53.7 µM; IC50 (BGC-823): 52.1 µM; IC50 (AGS): 36.1 µM; Activity (MKN-45 [6]): 1.44%; Activity (MKN-45 [7]): 69%; Activity (MKN-45 [8]): 14%; Activity (MKN-45 [9]): 17%; Activity (MKN-45 [10]): 5.87%; Activity (MKN-45 [11]): 63%; Activity (MKN-45 [12]): 12%; Activity (MKN-45 [13]): 25%
20 | CC1(C)CC[C@]2(C(=O)OCc3ccccc3)CC[C@]3(C)C(=CC[C@@H]4[C@@]5(C)CCC(=O)[C@@](C)(COC(=O)c6ccccc6C(=O)Nc6cccc(N)c6)[C@@H]5CC[C@]43C)[C@@H]2C1 | 93 | 62 | 
21 | CC1(C)CC[C@]2(C(=O)OCc3ccccc3)CC[C@]3(C)C(=CC[C@@H]4[C@@]5(C)Cc6nccnc6[C@@](C)(CO)[C@@H]5CC[C@]43C)[C@@H]2C1 | 77 | 75 | 
22 | CC1(C)CC[C@]2(C(=O)OCc3ccccc3)CC[C@]3(C)C(=CC[C@@H]4[C@@]5(C)CCC(=O)[C@@](C)(COC(=O)c6ccccc6C(=O)O)[C@@H]5CC[C@]43C)[C@@H]2C1 | 40 | 51 | 
23 | CC1(C)CC[C@]2(C(=O)OCc3ccccc3)CC[C@]3(C)C(=CC[C@@H]4[C@@]5(C)Cc6nccnc6[C@@](C)(COC(=O)CCCCO[N+](=O)[O-])[C@@H]5CC[C@]43C)[C@@H]2C1 | 89 | 59 | 
24 | CC1(C)CC[C@]2(C(=O)OCc3ccccc3)CC[C@]3(C)C(=CC[C@@H]4[C@@]5(C)Cc6nccnc6[C@@](C)(COC(=O)c6ccccc6C(=O)OCCc6ccc(OCCO[N+](=O)[O-])cc6)[C@@H]5CC[C@]43C)[C@@H]2C1 | 84 | 55 | 
